Assay outcomes (PubChem BioAssay)
In the library only some 1.9% were active in any assay of this set; here they are far more common.
proCasp3 act: activates human procaspase-3 | activation, % at 8.5 µM | recombinant procaspase-3 D3A, Ac-DEVD-pNA absorbance 405 nm | 330,000 tested, 0.11% active;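 active = activation above the mean of all tested compounds plus 3 SD, cut at about 21% in these data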;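 also: 0% = DMSO alone and 100% = DMSO wells spiked with extra 5 µM PC-3 D3A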
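Test system: Procaspase-3 D3A mutant; medium: Zinc-free HEPES/NaCl buffer with 0.01% Triton X-100 at pH 7.4; reagent: DEVD-pNA substrate; doses: one concentration, 8.5 µM nominal, 0.8% DMSO; times: 1 h preincubation plus 2 h reaction at 25 °C; signal: Epi-absorbance at 405 nm of released p-nitroaniline, 0 and 120 min; replicates: singlicate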
PHOSPHO1 inh: inhibitors of human PHOSPHO1 phosphatase | Q8TCT1 | recombinant PHOSPHO1, absorbance phosphatase assay | inhibition, % at 13.3 µM | 290,000 tested, 1.1% active | AID 1565; in the data active = inhibition above about 60%
proCasp7 act: counter-screen: procaspase-7 (human) activation | 330,000 tested, 0.093% active | P55210 | AID 463210 | activation, % at 8.5 µM | recombinant procaspase-7, Ac-DEVD-pNA absorbance 405 nm; D23A/D198A/D206A triple mutant, cannot self-cleave; scale: DMSO 0, 5 µM enzyme 100;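 active = percent activation above the screen-wide mean plus 3 SD, cut at about 25% in these data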
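Material: Procaspase-7 triple mutant (PC-7 D3A) | Quantity: 2 µM procaspase-7 mutant as dispensed | Reagent: DEVD-pNA substrate | Times: 1 h preincubation, 2 h reaction | Technique: 405 nm absorbance of p-nitroaniline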
UBC13 polyUb: inhibitors of human UBC13 polyubiquitin chain formation | P61088 | TR-FRET | inhibition, % at 20 µM | 330,000 tested, 0.47% active; in the data active = inhibition above about 45%, passing the limit was not always enough; inconclusive = no clear call, values can overlap the other calls
IDE inh: inhibitors of human insulin-degrading enzyme in cells. P14735. HEK cells, FAbetaB cleavage, fluorescence polarization. inhibition, % at 5.59 µM. 320,000 tested, 0.41% active;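 active = percent inhibition above the average of all tested compounds plus 3 SD, set per screening campaign, cut at about 16% in these data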;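 also: IDE supplied by intact live HEK cells; FP after avidin binding of uncleaved biotin substrate so inhibition keeps polarization high; 0% = DMSO wells and 100% = 60 µM reference IDE inhibitor Ii1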
Target sequence (P14735 whole entry, looked up): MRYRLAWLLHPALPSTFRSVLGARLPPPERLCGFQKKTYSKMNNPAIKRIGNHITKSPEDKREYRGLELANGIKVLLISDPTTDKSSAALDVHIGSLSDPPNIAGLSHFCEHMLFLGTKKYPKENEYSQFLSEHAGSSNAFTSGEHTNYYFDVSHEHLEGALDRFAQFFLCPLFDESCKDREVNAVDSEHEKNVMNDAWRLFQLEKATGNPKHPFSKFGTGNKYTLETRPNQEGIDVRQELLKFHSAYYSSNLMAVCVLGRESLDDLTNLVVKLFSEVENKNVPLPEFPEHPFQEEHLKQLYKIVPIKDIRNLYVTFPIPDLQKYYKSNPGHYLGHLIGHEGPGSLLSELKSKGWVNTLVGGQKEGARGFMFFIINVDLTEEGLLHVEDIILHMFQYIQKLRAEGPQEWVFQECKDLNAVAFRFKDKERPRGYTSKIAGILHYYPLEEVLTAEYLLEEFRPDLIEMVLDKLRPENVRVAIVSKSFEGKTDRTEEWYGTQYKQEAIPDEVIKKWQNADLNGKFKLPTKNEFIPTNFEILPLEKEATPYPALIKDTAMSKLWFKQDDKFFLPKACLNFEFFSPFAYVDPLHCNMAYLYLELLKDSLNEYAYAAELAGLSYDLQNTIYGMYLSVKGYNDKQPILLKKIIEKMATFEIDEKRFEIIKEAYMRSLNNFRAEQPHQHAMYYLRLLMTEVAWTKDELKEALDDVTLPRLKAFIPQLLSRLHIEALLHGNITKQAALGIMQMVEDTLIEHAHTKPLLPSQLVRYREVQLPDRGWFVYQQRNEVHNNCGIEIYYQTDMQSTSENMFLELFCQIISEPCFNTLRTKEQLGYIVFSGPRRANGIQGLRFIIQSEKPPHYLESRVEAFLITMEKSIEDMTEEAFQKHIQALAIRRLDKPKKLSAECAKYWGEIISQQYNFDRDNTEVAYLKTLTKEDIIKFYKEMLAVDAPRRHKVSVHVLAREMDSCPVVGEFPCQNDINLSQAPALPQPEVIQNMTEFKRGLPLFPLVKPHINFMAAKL
IDE act: IDE (human) activation, cell-based | AID 493087 | HEK cells, FAbeta-B cleavage, fluorescence polarization; 0% vehicle, 100% cell-free pure enzyme wells | P14735 | 340,000 tested, 0.073% active | activation, % at 5.96 µM;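 active = activation above the mean of all tested compounds plus 3 SD, set per screening campaign, cut at about 17% in these data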
Casp3 counter: inhibits human caspase-3 in UBC13 counter-screen; shares compounds with UBC13 polyUb; Recombinant caspase-3, Caspase-Glo 3/7 luminescence, 60 min; inhibition, % at 20 µM; 1,400 tested, 4% active;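 active = mean inhibition across replicates above about 26%, limit read from the data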;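 also: plate controls were DMSO with caspase-3 for no effect and DMSO wells lacking enzyme for full effect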
UBC13 confirm: human UBC13 polyubiquitin inhibition, confirmed. shares compounds with UBC13 polyUb. UBC13 polyubiquitination, TR-FRET, biochemical. inhibition, % at 10 µM. 1,400 tested, 68% active. AID 488859; in the data active = inhibition above about 45%; inconclusive = no clear call, values can overlap the other calls
Numbers without * were called inactive; ? = inconclusive; . = not tested or not shown.

SMILES	proCasp3 act	PHOSPHO1 inh	proCasp7 act	UBC13 polyUb	IDE inh	IDE act	Casp3 counter	UBC13 confirm
O=C(COC(=O)c1ccccc1NCCO)NCC1CCCCC1	0.4	.	2.0	1.4	-1.3	-3.0	.	.
CCC(C)[C@H](N)c1cn([C@@H](Cc2cc3ccccc3[nH]2)C(=O)N2CCNCC2)nn1 (stereo partly specified)	13.9	-24.5	-11.3	93.5*	-2.2	-4.9	-5.1	81.1*
O=C(Cn1cncn1)NCc1cc(F)ccc1F	3.4	9.7	5.1	4.6	5.5	1.4	.	.
COC(=O)c1sc2nc(N3CCCCC3)c3c(c2c1N)CCCC3	-0.7	20.4	2.3	12.2	3.9	8.0	.	.
CCC1(CC)Cc2ccccc2-c2[nH]c(=S)[nH]c(=O)c21	-2.9	.	-8.8	59.2*	3.6	4.1	-0.3	43.2
COC(=O)c1sccc1NC(=O)c1cc2c(s1)CCCC2	-4.2	-47.0	-7.6	45.9*	1.1	7.2	57.9*	20.1
Cn1nnnc1SCC(=O)Nc1ccc(C(=O)N2CCN(Cc3ccccc3F)CC2)cc1	9.2	.	1.9	0.5	1.2	-4.2	.	.
COC(=O)C1=C(C)N(Cc2ccccc2)C(=NCc2cccc(C(F)(F)F)c2)N[C@H]1c1cccc(F)c1	-0.2	-7.3	1.5	97.3*	-2.0	24.1*	-4.0	84.1*
C#CCOCCOCCOCCNc1nc(N2CCN(C(=O)C([C@@H](C)O)n3cc([C@@H](N)CCCCN)nn3)CC2)nc(N2CCN(C(=O)C([C@@H](C)O)n3cc([C@@H](N)CCCCN)nn3)CC2)n1 (stereo partly specified)	4.4	.	3.5	80.3*	3.6	-2.2	-0.1	60.7*
CCC(C)c1ccc(S(=O)(=O)N2CCN(c3ccccn3)CC2)cc1 (stereo unspecified)	2.6	.	-8.9	1.8	1.7	-3.7	.	.
Cn1c(SCC(=O)c2ccccc2)ncc(C(=O)Nc2ccccc2)c1=O	-10.7	.	-16.1	57.1*	-4.5	2.7	94.8*	53.0*
COC(=O)c1cc(C)sc1NC(=O)CSc1ncccn1	-12.5	38.1	-16.3	-1.6	6.3	-4.8	.	.
Cc1ccccc1OCC(=O)O/N=C(\N)c1ccncc1	2.0	10.8	1.3	-3.3	1.5	-0.8	.	.
COc1cc2c3nnc(-c4ccc(F)cc4)c-3cn(Cc3ccccc3)c2cc1OC	1.0	-10.0	10.8	82.4*	7.4	-5.2	-2.1	50.4*
NCc1cc2c3c(c1)CCCN3CCC2	-4.4	11.4	1.8	53.9*	-1.9	1.2	-2.4	19.1
Clc1ccc2c(c1)CNc1c(ncnc1N1CCOCC1)O2	5.7	9.5	10.8	49.5*	0.9	5.2	-1.7	41.4
COc1ccc2[nH]cc(CCNC(=O)Nc3ccccc3)c2c1	3.7	.	-7.0	51.6*	-1.3	4.1	1.0	42.3
COc1ccccc1NC(=O)CNC(=O)CC12CC3CC(CC(C3)C1)C2	-4.6	.	7.5	80.1*	-1.6	2.2	3.4	78.8*
CCCC1=Nc2cc(C(=O)N3CCN(c4ccccn4)CC3)ccc2Sc2ccc(C)cc21	-5.6	32.4	4.6	-9.0	-4.2	3.0	.	.
C#CCOCCOCCOCCNc1nc(N2CCN(C(=O)[C@H](CO)n3cc([C@@H](N)C(C)C)nn3)CC2)nc(N2CCN(C(=O)[C@H](CO)n3cc([C@@H](N)C(C)C)nn3)CC2)n1	.	.	.	.	.	0.0	.	.
COc1ccc(N2CCN(C(=O)c3ccc(COc4ccc([N+](=O)[O-])cc4)o3)CC2)cc1	.	.	.	5.3	.	1.2	.	.
Cc1ccsc1C(=O)NC1CCCN(Cc2ccc(Cl)cc2)C1 (stereo unspecified)	.	51.4	.	0.0	.	-4.3	.	.
CCOc1ccc(-c2csc(NC(=O)c3cccc(N4C(=O)CCC4=O)c3)n2)cc1	-3.9	37.0	6.2	57.8*	-1.9	5.1	-1.5	?
Cc1ccc(S(=O)(=O)NNC(=O)c2ccc3ccccc3n2)cc1	-2.0	.	3.1	-4.2	3.6	2.3	.	.
COCc1cc(=O)[nH]c(Nc2nc3ccccc3o2)n1	-0.4	10.2	-4.2	80.7*	-5.0	-0.4	43.2*	81.3*
SMILES	proCasp3 act	PHOSPHO1 inh	proCasp7 act	UBC13 polyUb	IDE inh	IDE act	Casp3 counter	UBC13 confirm
COc1ccccc1NC(=O)c1c(N=Cc2c(O)ccc3ccccc23)cnn1C	-5.7	-16.6	-10.7	57.6*	-1.2	5.0	0.1	66.1*
CCCc1nnc(NC(=O)CCC(=O)NC2CCCCCC2)s1	-1.9	22.3	-2.9	-7.8	-12.9	5.2	.	.
CCCCN(C)CCN1C(=O)C2C(C(=O)Nc3cccc(OC)c3)C3C=CC2(O3)C1C(=O)NC1CCCCC1C (stereo unspecified)	1.5	31.0	1.4	-3.3	4.8	2.5	.	.
O=C(OCc1nc2scc(-c3ccccc3)c2c(=O)[nH]1)c1cc([N+](=O)[O-])ccc1Cl	1.3	4.2	-3.2	45.6*	1.7	-1.4	2.4	-3.2
C#CCOCCOCCOCCNc1nc(N2CCN(C(=O)[C@H](CO)n3cc([C@@H](N)C(C)C)nn3)CC2)nc(N2CCN(C(=O)[C@H](CCC(=O)O)n3cc([C@@H](N)CCCCN)nn3)CC2)n1	1.9	.	8.2	45.4*	2.6	1.5	-0.6	46.7*
CC[C@H](C)[C@@H](CN[C@H](C)CNC)NCCC(c1ccccc1)c1ccccc1	-5.7	-5.6	2.0	54.8*	2.8	5.5	-4.0	37.1
CC(=O)Nc1ccc(S(=O)(=O)N2C(C)CCCC2C)cc1 (stereo unspecified)	7.8	13.4	5.2	0.5	10.7	-2.9	.	.
CC(=NNC(=O)c1ccncc1)c1cccc(Cl)c1	.	.	.	.	.	2.5	.	.
COc1ccc(Cn2cc3c(-c4ccc(F)cc4)nnc-3c3cc(OC)c(OC)cc32)cc1	0.1	-2.0	22.5	87.3*	0.3	3.7	-2.3	39.2
